An excerpt weighted towards active compounds, which were near 2.1% of everything screened.
SUMO1-SIM PPI – SUMO1-SIM interaction modulation | P63165 | SUMO1 binding to a labelled peptide, TR-FRET, 1 h | inhibition, % at 20 µM | 360,000 compounds, 0.33% hits | AID 602429; in the data active = inhibition above about 37%
Target sequence (P63165 whole entry, looked up): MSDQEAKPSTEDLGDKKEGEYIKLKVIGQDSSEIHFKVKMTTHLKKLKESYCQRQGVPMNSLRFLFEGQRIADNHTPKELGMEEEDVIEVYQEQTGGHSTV
GRK2 aptamer HTS – inhibitors of human GRK2 displacing RNA aptamer | bead flow cytometry, FAM-aptamer displacement from GRK2 | 330,000 compounds, 0.59% hits | P25098 | AID 488847 | inhibition of aptamer binding, % at 10 µM;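 active = inhibition of aptamer binding above 40%, roughly 3 SD of noise, on plates passing a quality check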;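 also: median bead fluorescence of bound FAM aptamer so fluorescent compounds give negative values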
DNMT1 inh – blocks human DNA methyltransferase DNMT1; AID 588458; 360,000 compounds, 0.83% hits; DNMT1 molecular beacon, Hinp1I cleavage, fluorescence; inhibition (reported as % activation of signal), % at 10 µM; in the data active = inhibition above about 50%
STEP block – inhibitors of human striatal-enriched phosphatase STEP. inhibition, % at 20 µM. 360,000 compounds, 0.25% hits. AID 588621. recombinant STEP, OMFP fluorogenic substrate, fluorescence;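 active = inhibition at 20 µM, scaled per plate between control wells, above about 37%, limit read from the data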;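 also: 0% = DMSO with enzyme and substrate and 100% = substrate only without enzyme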
Target sequence (P54829 whole entry, looked up): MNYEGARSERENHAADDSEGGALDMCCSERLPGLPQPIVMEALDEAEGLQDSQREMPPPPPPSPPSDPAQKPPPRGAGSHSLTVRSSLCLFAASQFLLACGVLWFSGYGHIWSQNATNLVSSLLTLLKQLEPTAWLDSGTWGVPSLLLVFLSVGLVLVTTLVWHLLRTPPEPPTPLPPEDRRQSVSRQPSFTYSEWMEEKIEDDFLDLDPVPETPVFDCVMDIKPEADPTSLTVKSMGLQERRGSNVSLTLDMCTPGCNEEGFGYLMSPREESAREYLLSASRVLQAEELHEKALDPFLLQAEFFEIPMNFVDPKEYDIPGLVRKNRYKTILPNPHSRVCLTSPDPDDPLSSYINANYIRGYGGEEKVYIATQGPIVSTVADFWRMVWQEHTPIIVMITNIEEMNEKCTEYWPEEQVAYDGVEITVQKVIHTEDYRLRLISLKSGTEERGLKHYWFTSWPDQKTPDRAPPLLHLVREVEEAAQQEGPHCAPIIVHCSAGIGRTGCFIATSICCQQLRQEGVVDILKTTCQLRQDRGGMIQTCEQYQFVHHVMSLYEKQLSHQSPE
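Measure: Control-normalized % inhibition with plate pattern correction | Test system: STEP phosphatase, cell-free reaction | Medium: pH 6.0 Bis-Tris with DTT and Tween 20 | Technique: Fluorescence, 480/540 nm | Times: Reaction 20 min, ambient temperature | Doses: Single compound dose of 20 µM, 1% DMSO final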
Scp1 inh – inhibitors of human Scp-1 phosphatase. AID 493091. 340,000 compounds, 0.88% hits. inhibition, % at 20 µM. Recombinant Scp1, phosphopeptide, malachite green phosphate absorbance. Q9GZU7;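 active = inhibition above about 50% at 20 µM, limit read from the data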;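 also: plate controls were DMSO wells with enzyme for no effect and wells lacking enzyme for full effect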
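Material – SCP-1 phosphatase catalytic domain, residues 76-261 · Buffer or medium – Acidic Tris acetate buffer with magnesium and detergent · Also added – Phospho 17-mer peptide substrate · Compound – single 20 µM dose, 1% DMSO · Times – 45 min room-temperature reaction, 5 min colour, 30 min stabiliser · Technique – Phosphate-binding colour reagent, absorbance read at 630 nm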
LMPTP inh – LMPTP (human) inhibition; P24666; recombinant LMPTP-A, OMFP fluorogenic substrate, fluorescence intensity; inhibition, % at 20 µM; 360,000 compounds, 0.22% hits; AID 651560;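 active = compounds that cut the enzyme signal by at least half of the control window in the single-dose screen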;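 also: plate controls were DMSO wells with enzyme plus substrate for no effect and substrate without enzyme for full effect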
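Assay system: LMPTP-A phosphatase enzyme | Input: 0.625 nM enzyme | Also added: Fluorogenic phosphatase substrate OMFP at 400 µM final | Compound dosing: One test concentration per compound, 20 µM, with 3% DMSO overall | Schedule: 50 min enzyme reaction at room temperature, protected from light | Signal: Fluorescence intensity | Benchmarks: no-enzyme and uninhibited controls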
* marks the source's active call; other numbers are inactive results.

Results for CN1C(=O)NC(=O)/C(=C/c2ccc([N+](=O)[O-])o2)C1=O ?
GRK2 aptamer HTS: 0; Scp1 inh: 62*

Results for Cc1cc(/C=C2\C(=O)NC(=O)N(c3ccccc3)C2=O)c(C)n1-c1ccc(C(=O)O)c(Cl)c1 ?
SUMO1-SIM PPI: -3; GRK2 aptamer HTS: 31; DNMT1 inh: 40; STEP block: 46*; Scp1 inh: 40; LMPTP inh: 1

How did Nc1cc(Cl)cc(Cl)c1 do in these assays?
SUMO1-SIM PPI: 9; GRK2 aptamer HTS: 0; DNMT1 inh: -2; STEP block: -3; Scp1 inh: -12; LMPTP inh: 0

Results for CC(=O)N1CCCSC1=Nc1ccccc1 ?
SUMO1-SIM PPI: 4; GRK2 aptamer HTS: 2; DNMT1 inh: 2; STEP block: 0; Scp1 inh: -7; LMPTP inh: -2

What do the screens show for `Cc1cc(C)n2nc(C)[n+](C)c2n1`?
SUMO1-SIM PPI: -6; GRK2 aptamer HTS: 1; DNMT1 inh: 0; STEP block: -5; Scp1 inh: -12; LMPTP inh: -2

Results for O=C(O)c1ccc2c(c1)C1C(Cl)C(Sc3ccccc3[N+](=O)[O-])CC1C(c1cccc([N+](=O)[O-])c1)N2 (configuration not stated) ?
SUMO1-SIM PPI: 46*; DNMT1 inh: 71*; STEP block: 6; Scp1 inh: -7; LMPTP inh: 6

Results for Cc1ccc2c(c1)C1C[N+](C)(CC(=O)c3ccc(Cl)cc3Cl)CCC1N2C(=O)c1ccc(F)cc1 (configuration not stated) ?
SUMO1-SIM PPI: -11; GRK2 aptamer HTS: 0; DNMT1 inh: 7; STEP block: -2; Scp1 inh: 95*; LMPTP inh: 0

Results for CCOP(=O)(OCC)C1(O)C(=O)Nc2ccccc21 (configuration not stated) ?
SUMO1-SIM PPI: -6; GRK2 aptamer HTS: 2; DNMT1 inh: 8; STEP block: -2; Scp1 inh: -1; LMPTP inh: -2

What do the screens show for `CCC(C)NC(=O)c1c(N)n(Cc2ccc3c(c2)OCO3)c2nc3ccccc3nc12` (configuration not stated)?
SUMO1-SIM PPI: 40*; GRK2 aptamer HTS: 6; DNMT1 inh: 36; STEP block: 0; Scp1 inh: -5; LMPTP inh: 8

Results for CCCCn1c(NS(=O)(=O)c2ccccc2)c(C(=O)OCC)c2nc3ccccc3nc21 ?
SUMO1-SIM PPI: 49*; GRK2 aptamer HTS: 0; DNMT1 inh: 68*; STEP block: 3; Scp1 inh: -14; LMPTP inh: 9

What do the screens show for `CC1(C)C2SCC(=O)N2CCN1CC(=O)NN` (configuration not stated)?
SUMO1-SIM PPI: -4; GRK2 aptamer HTS: 2; DNMT1 inh: 1; STEP block: 1; Scp1 inh: 0; LMPTP inh: -1

How did C=C1C(=O)O[C@@H]2C[C@@H](C)[C@H]3C=CC(=O)[C@]3(O)C[C@@H]12 do in these assays?
SUMO1-SIM PPI: 53*; GRK2 aptamer HTS: 0; DNMT1 inh: -31; STEP block: -1; Scp1 inh: -8; LMPTP inh: 1

Results for CS(=O)(=O)c1ccc(C2=C(CNC(=O)c3cccs3)[C@H]3CC[C@@H](C2)N3Cc2ccccc2)cc1 ?
SUMO1-SIM PPI: 0; DNMT1 inh: -1; STEP block: 0; LMPTP inh: -1

Results for CCc1nn2c(=O)c(F)c(N3CCNCC3)nc2s1 ?
SUMO1-SIM PPI: -3; DNMT1 inh: 1; STEP block: 0; LMPTP inh: -3

What do the screens show for `CCN(CC)C(=O)c1ccc2c(c1)C1C(Cl)C(Sc3ccccc3[N+](=O)[O-])CC1C(C(=O)O)N2` (configuration not stated)?
SUMO1-SIM PPI: 65*; GRK2 aptamer HTS: 14; DNMT1 inh: 64*; STEP block: 6; Scp1 inh: 24; LMPTP inh: 50

Results for CCOP(=O)(OCC)C(O)c1ccc(OC)c(OC)c1 (configuration not stated) ?
SUMO1-SIM PPI: 2; GRK2 aptamer HTS: 1; DNMT1 inh: -1; STEP block: 3; Scp1 inh: -6; LMPTP inh: -1

What do the screens show for `CCCCCCn1c(=O)c(C(=O)Nc2c(C)n(C)n(-c3ccccc3)c2=O)c(O)c2ccccc21`?
SUMO1-SIM PPI: 13; GRK2 aptamer HTS: 0; DNMT1 inh: 4; STEP block: 2; Scp1 inh: -12; LMPTP inh: 10

What do the screens show for `O=C(O)CCn1cc(C=C2C(=O)NC(=O)NC2=O)c(-c2ccc(Br)cc2)n1`?
SUMO1-SIM PPI: 3; GRK2 aptamer HTS: 0; DNMT1 inh: 5; STEP block: 4; Scp1 inh: 8; LMPTP inh: -2

Results for COc1ccc(OCC(=O)N2CCCC(N3CCN(c4ccccc4C)CC3)C2)cc1 (configuration not stated) ?
SUMO1-SIM PPI: 18; GRK2 aptamer HTS: 0; DNMT1 inh: 2; STEP block: 2; Scp1 inh: 1; LMPTP inh: -2

Results for CC1(C)C2([N+](=O)[O-])CN3CN(C2)CC1([N+](=O)[O-])C3 ?
SUMO1-SIM PPI: 39*; GRK2 aptamer HTS: 0; DNMT1 inh: 6; STEP block: 1; Scp1 inh: 7; LMPTP inh: -1

What do the screens show for `CSc1nc(N)c(N=Nc2ccc([As](=O)(O)O)cc2)c(=O)[nH]1`?
SUMO1-SIM PPI: 39*; GRK2 aptamer HTS: 5; DNMT1 inh: 18; STEP block: 0; Scp1 inh: 16; LMPTP inh: 43

What do the screens show for `C[n+]1c(-c2ccccc2)c2cc(N)ccc2c2ccc(N)cc21`?
SUMO1-SIM PPI: 46*; GRK2 aptamer HTS: 36; DNMT1 inh: 61*; STEP block: 6; Scp1 inh: -4; LMPTP inh: 81*

What do the screens show for `O=C1CC(N2CCC(n3c(=O)[nH]c4ccccc43)CC2)C(=O)N1Cc1ccccc1` (configuration not stated)?
SUMO1-SIM PPI: -4; GRK2 aptamer HTS: 6; DNMT1 inh: 5; STEP block: 0; Scp1 inh: 3; LMPTP inh: 2

Results for CCN(CC)C(=O)c1ccc2c(c1)C1C=CCC1C(C(=O)O)N2 (configuration not stated) ?
SUMO1-SIM PPI: 45*; GRK2 aptamer HTS: 14; DNMT1 inh: 19; STEP block: 33; Scp1 inh: 39; LMPTP inh: 2

How did CCN(CC)C(=O)c1ccc(N(Cc2ccccc2)S(C)(=O)=O)cc1 do in these assays?
SUMO1-SIM PPI: 0; GRK2 aptamer HTS: 0; DNMT1 inh: -1; STEP block: 6; Scp1 inh: -2; LMPTP inh: 0

What do the screens show for `Cc1cccnc1-n1c(-c2ccccc2)nc2ccccc2c1=O`?
SUMO1-SIM PPI: 3; GRK2 aptamer HTS: 2; DNMT1 inh: 0; STEP block: 0; Scp1 inh: -6; LMPTP inh: 1

Results for Cc1cc2c(C(C)C)c(O)c(O)c(C=O)c2c(O)c1-c1c(C)cc2c(C(C)C)c(O)c(O)c(C=O)c2c1O ?
SUMO1-SIM PPI: 58*; DNMT1 inh: 22; STEP block: -4; LMPTP inh: 12
